Data as given in ChEMBL document CHEMBL1143253, “Strongylophorines: natural product inhibitors of hypoxia-inducible factor-1 transcriptional pathway” (J Med Chem, 2008).
The source made the active and inactive calls. The calls are words filed in the database; no cut-off is given here.

Experiments:
[1] = Decrease in protein expression of VEGF in human U251-HRE cells under hypoxic condition at 30 uM; format: functional, cell-based
Method in brief: (§1)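 U251-HRE cells (1 × 10^5) plated in six-well plates, treated after 24 h for 4 h under hypoxia; normoxic and compound-free hypoxic lanes included. Lysis in PBS/0.1% NP-40 with sonication, 100 µg protein on 12.5% polyacrylamide gels. Probed with monoclonal anti-HIF-1α and anti-VEGF (1:500), β-tubulin (1:10000) loading control, HRP anti-mouse secondary, ECL detection.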

[2] = Cytotoxicity against human U251-HRE cells at 100 uM after 16 hrs by MTT assay; format: functional
Method in brief: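 U251-HRE glioma cells seeded 10000/well, left 24 h, then exposed to compound 16 h at 37 °C under normoxia (the hypoxic arm ran 24 h in a hypoxic incubator). Medium replaced with fresh medium plus 20 µL MTT (1.5 mg/mL) for 3 h, formazan dissolved in DMSO, absorbance read at 570 nm. Percent cytotoxicity from treated vs control A570; triplicate, SE.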

[3] = target: T1, Hypoxia inducible factors; HIF-1-alpha, HIF-2-alpha (Homo sapiens, UniProt Q16665+Q99814); assay: Inhibition of hypoxia-induced HIF1 transcriptional activation in human U251-pGL3 cells at 30 uM by luciferase reporter assay; format: cell-based
Method in brief: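 Counter-screen in U251-pGL3 cells, where firefly luciferase is driven by the SV40 promoter/enhancer, run in parallel with the HRE reporter assay. Cells incubated with compound under hypoxia (1% O2), then lysed and luciferase luminescence read. Data normalized to vehicle; triplicate.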

[4] = Decrease in protein expression of HIF1-alpha in human U251-HRE cells under hypoxic condition at 30 uM; format: functional, cell-based; method in brief: as §1
[5] = target: T1, Hypoxia inducible factors; HIF-1-alpha, HIF-2-alpha; assay: Inhibition of hypoxia-induced HIF1 transcriptional activation in human U251-HRE cells by luciferase reporter assay; format: cell-based
Method in brief: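 Stably transfected U251 glioma cells carrying a luciferase reporter driven by three HRE copies, seeded 10000/well and grown 24 h. Compounds in 2-propanol were tested at 1–100 µM for 16 h at 1% O2/5% CO2/94% N2. Cells were lysed and Bright-Glo luminescence read, normalized to vehicle, with ≥15-fold hypoxic induction required. EC50 derived from dose–response; triplicate.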

MDA-MB-231 = assay: Antiinvasive activity against human MDA-MB-231 cells; format: functional, cell-based

Activity [3]	EC50 [5] [µM]	EC50 (MDA-MB-231) [µM]	SMILES	Activity [1]	inhibition at 100 µM [2] [%]	Activity [4]
inactive	8	–	C[C@@]12CC[C@H]3[C@]4(CCC[C@]3(C)C(=O)OC4)[C@H]1CC[C@]1(C)Oc3ccc(O)cc3C[C@@H]21	Active	17	Active
inactive	6	16	C[C@@]12CC[C@H]3[C@]4(CCC[C@]3(C)C(=O)OC4)[C@H]1CC[C@](C)(O)[C@H]2Cc1cc(O)ccc1O	Active	–	Active
inactive	13	–	C[C@@]12CC[C@H]3[C@](C)(CCC[C@]3(C)C(=O)O)[C@H]1CC[C@]1(C)Oc3ccc(O)cc3C[C@@H]21	Active	–	Active
